Laboratory results reported in ChEMBL document CHEMBL3425409, “General role of the amino and methylsulfamoyl groups in selective cyclooxygenase(COX)-1 inhibition by 1,4-diaryl-1,2,3-triazoles and validation of a predictive pharmacometric PLS model” (Eur J Med Chem, 2015).
Calls of active or inactive are those of the source. The rule behind the calls is not given here.

Columns and labels:
[1] = biological target: T1, Prostaglandin G/H synthase 1 (Ovis aries) (UniProt P05979); experiment: Inhibition of ovine COX-1 assessed as inhibition of PGH2 production using arachidonic acid as substrate at 50 uM by TMPD oxidation based colorimetric assay
T1 sequence (whole entry): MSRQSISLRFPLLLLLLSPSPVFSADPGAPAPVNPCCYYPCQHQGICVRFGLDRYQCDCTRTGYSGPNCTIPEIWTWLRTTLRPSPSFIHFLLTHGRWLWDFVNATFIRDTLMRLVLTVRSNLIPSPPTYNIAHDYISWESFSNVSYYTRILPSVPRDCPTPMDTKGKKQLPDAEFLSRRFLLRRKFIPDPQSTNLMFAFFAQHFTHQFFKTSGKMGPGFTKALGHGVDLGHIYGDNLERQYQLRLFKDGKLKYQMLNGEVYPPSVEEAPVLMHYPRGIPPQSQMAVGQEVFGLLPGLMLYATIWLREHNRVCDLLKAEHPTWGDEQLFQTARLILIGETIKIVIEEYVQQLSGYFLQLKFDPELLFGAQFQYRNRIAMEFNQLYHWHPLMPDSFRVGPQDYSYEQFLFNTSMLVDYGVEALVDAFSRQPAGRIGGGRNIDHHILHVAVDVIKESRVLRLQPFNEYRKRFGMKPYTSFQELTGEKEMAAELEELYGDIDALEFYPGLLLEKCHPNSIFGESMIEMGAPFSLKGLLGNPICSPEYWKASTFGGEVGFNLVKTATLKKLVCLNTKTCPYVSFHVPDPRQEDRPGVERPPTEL
In short: (§1)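 Ovine COX-1 and COX-2 tested with a commercial colorimetric COX inhibitor screening kit, run per the manufacturer's protocol. The kit reads the enzyme's peroxidase activity. Compounds screened as percent inhibition at a single 50 µM concentration.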

[2] = biological target: T2, Prostaglandin G/H synthase 2 (Ovis aries) (UniProt P79208); experiment: Inhibition of ovine COX-2 assessed as inhibition of PGH2 production using arachidonic acid as substrate at 50 uM by TMPD oxidation based colorimetric assay; in short: as §1
T2 sequence (whole entry): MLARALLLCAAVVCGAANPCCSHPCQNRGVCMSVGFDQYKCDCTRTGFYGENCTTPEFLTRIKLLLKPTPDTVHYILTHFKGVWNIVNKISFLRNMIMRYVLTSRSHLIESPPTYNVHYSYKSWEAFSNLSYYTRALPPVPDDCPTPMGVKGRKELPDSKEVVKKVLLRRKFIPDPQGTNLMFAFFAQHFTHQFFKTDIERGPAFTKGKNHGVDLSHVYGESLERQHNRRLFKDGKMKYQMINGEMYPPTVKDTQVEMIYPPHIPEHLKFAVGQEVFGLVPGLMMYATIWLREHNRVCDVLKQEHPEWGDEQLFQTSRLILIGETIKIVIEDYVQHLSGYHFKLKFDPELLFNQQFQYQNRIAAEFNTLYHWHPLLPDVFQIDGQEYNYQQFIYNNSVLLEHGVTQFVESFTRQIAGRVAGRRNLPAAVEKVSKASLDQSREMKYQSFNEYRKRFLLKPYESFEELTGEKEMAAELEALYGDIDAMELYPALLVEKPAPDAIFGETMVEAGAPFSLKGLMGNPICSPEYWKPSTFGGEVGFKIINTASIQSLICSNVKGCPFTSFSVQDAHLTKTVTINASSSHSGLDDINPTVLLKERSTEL

[3] = biological target: T3, Prostaglandin G/H synthase 2 (Homo sapiens, UniProt P35354); experiment: Inhibition of LPS-induced COX2 in human whole blood assessed as reduction in […] levels by radioimmunoassay
T3 sequence (P35354 whole entry): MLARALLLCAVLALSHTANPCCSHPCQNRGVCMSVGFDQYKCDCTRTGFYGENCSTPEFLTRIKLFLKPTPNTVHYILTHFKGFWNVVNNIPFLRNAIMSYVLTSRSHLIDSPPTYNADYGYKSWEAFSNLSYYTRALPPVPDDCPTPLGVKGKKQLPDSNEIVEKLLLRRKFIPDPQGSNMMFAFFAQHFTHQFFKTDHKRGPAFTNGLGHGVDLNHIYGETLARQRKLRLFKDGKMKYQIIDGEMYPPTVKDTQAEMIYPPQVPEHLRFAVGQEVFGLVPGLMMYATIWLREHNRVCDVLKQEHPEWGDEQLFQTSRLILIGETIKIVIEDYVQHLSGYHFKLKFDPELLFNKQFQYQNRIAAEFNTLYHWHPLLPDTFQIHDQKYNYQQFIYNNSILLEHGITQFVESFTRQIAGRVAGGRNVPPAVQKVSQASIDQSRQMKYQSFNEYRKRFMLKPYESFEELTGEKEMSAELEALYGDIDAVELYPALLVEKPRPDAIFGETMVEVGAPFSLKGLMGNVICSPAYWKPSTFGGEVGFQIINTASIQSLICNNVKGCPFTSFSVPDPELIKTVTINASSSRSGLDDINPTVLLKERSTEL

[4] = biological target: T4, Prostaglandin G/H synthase 2 (Ovis aries, UniProt P79208); experiment: Inhibition of ovine COX-2 assessed as inhibition of PGH2 production using arachidonic acid as substrate by TMPD oxidation based colorimetric assay
T4 sequence (P79208 whole entry): T2 sequence (whole entry)

MCF7 = experiment: Antiproliferative activity against human MCF7 cells assessed as cell growth inhibition after 48 hrs by MTT assay; format: cell-based; details: mcf7, 48 h
In short: (§2)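 MTT read-out of growth after 48 h. After the drug incubation, MTT was added at 0.5 mg/mL for 3 h at 37 °C. Supernatant was removed, formazan dissolved in DMSO, and absorbance read.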

SK-OV-3 = experiment: Antiproliferative activity against human SKOV3 cells assessed as cell growth inhibition after 48 hrs by MTT assay; format: cell-based; details: sk-ov-3, 48 h; in short: as §2

inhibition [1] | inhibition [2] | SMILES | further results
inactive | 40% | Cc1c(-c2ccco2)nnn1-c1ccc([N+](=O)[O-])cc1 | 
inactive | inactive | Cc1c(-c2ccccc2)nnn1-c1ccc([N+](=O)[O-])cc1 | 
89% |  | Cc1onc(-c2ccc(Cl)o2)c1-c1ccccc1 | IC50 [3]: > 100000 nM
inactive | inactive | COc1ccc(-n2nnc(-c3ccc(SC)cc3)c2C)cc1 | 
 |  | COc1ccc(-c2noc(CC(=O)O)c2-c2ccc(OC)cc2)cc1 [MOFEZOLAC] | IC50 [4]: 440 nM
56% | inactive | Cc1c(-c2ccccc2)nnn1-c1ccc(N)cc1 | Activity (MCF7): Non-toxic; Activity (SK-OV-3): Non-toxic
inactive | inactive | COc1ccc(-c2nnn(-c3ccc(SC)cc3)c2C)cc1 | 
inactive | inactive | Cc1c(-c2ccccc2)nnn1-c1ccc(Cl)cc1 | 
inactive | inactive | Cc1c(-c2ccccc2)nnn1-c1ccc(F)cc1 | 
inactive | inactive | COc1ccc(-n2nnc(-c3ccco3)c2C)cc1 | 
20% | inactive | COc1ccc(-n2nnc(-c3ccc(S(C)(=O)=O)cc3)c2C)cc1 | 
55% | inactive | COc1ccc(-c2nnn(-c3ccc(S(C)(=O)=O)cc3)c2C)cc1 | 
21% | 20% | Cc1c(-c2ccccc2)nnn1-c1ccc(S(C)(=O)=O)cc1 | 
100% | inactive | COc1ccc(-n2nnc(-c3ccc(N)cc3)c2C)cc1 | Activity (MCF7): Non-toxic; Activity (SK-OV-3): Non-toxic
26% | 35% | COc1ccc(-n2nnc(-c3ccccc3)c2C)cc1 | 
37% |  | Clc1ccc(-c2noc(CBr)c2-c2ccccc2)o1 | 
 | 28% | COc1ccc(-n2nc(C(F)(F)F)cc2-c2ccco2)cc1 | 
inactive | 14% | CSc1ccc(-n2nnc(-c3ccccc3)c2C)cc1 | 
11% |  | N#CCc1onc(-c2ccc(Cl)o2)c1-c1ccccc1 | 
20% | inactive | COc1ccc(-n2nnc(-c3ccc([N+](=O)[O-])cc3)c2C)cc1 | 
45% | inactive | COc1ccc(-n2nnc(-c3ccc(Cl)o3)c2C)cc1 | 
7% |  | COC(=O)Cc1onc(-c2ccc(Cl)o2)c1-c1ccccc1 | 
inactive | 26% | Cc1c(-c2ccccc2)nnn1-c1ccc(O)cc1 | 
25% | inactive | COc1ccc(-c2nnn(-c3ccc(OC)cc3)c2C)cc1 | 
